Compound activity: PubChem, several laboratories
The sample as a whole holds a higher share of hits than the screen did.
NALP1 inh: inhibitors of NALP1 inflammasome in yeast | S. cerevisiae NALP1/ASC/caspase-1 growth, X-gal OD620, 72 h | inhibition, % at 10 µM | AID 2071 | 0.61% of 280,000 active; in the data active = inhibition mostly above about 24%, no sharp cut-off; inactive = mostly below about 32%
PolyA inh: blocks polyadenylation in yeast reporter cells; S. cerevisiae SKY197-pL101 polyadenylation reporter, beta-gal luminescence; efflux-impaired pdr1/pdr3 knockout yeast; score 100 = 6 SD above DMSO; activity score, % at 12 µM; 0.02% of 300,000 active; AID 1875;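 active = lowest replicate activity score at least 50, where 100 means six control SD above control mean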;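 note: yeast exposed to compound for 9 h at 30 °C; higher score means more reporter readthrough which indicates perturbed polyadenylation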
T cruzi inh: T. cruzi replication inhibition; T. cruzi beta-gal in NIH3T3, luminescence, 90 h; inhibition, % (no concentration beside the values); 1.4% of 300,000 active;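 active = mean inhibition across valid replicates above about 55%, limit read from the data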;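 note: signal also drops with host cell toxicity which is not excluded here; 0% = plate median of DMSO wells and 100% = zero luminescence signal; higher percent means less beta-gal luminescence so fewer parasites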
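Incubation – ≥90 h infection period, 3 h prior cell attachment · System – NIH/3T3 fibroblasts plus reporter T. cruzi · Doses – compound pinned at 50 nL/well, DMSO · Read-out basis – percent inhibition of parasite-derived β-gal signal · Signal – luminescent β-galactosidase signal after 60 min lysis · Also added – 5000 T. cruzi trypomastigotes/well · Medium – Low-serum DMEM with 2% FBS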
L major viab: inhibitors of Leishmania major promastigote growth; Leishmania major promastigotes, resazurin fluorescence viability; inhibition, % at 10 µM; 9% of 200,000 active; AID 1063; in the data active = inhibition above about 50%;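 note: promastigotes grown with compound for 44 hours at 28 °C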
Calb FLC: affects C. albicans growth with fluconazole; 0.57% of 300,000 active; growth inhibition, % (test concentration not listed); AID 1979; C. albicans CaCi-2 + fluconazole, Alamar Blue growth, 48 h;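 active = growth inhibition above about 58% in most replicates, limit read from the data, passing the limit was not always enough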;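 note: all wells also contain fluconazole at 8 µg/ml as a sub-toxic cotreatment; 0% = median of DMSO wells and 100% = median of geldanamycin control wells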
NALP3 yeast inh: NALP3 inhibition in yeast; Yeast reconstituted NLRP3/ASC/caspase-1, beta-gal luminescence, 24 h; inhibition, % at 10 µM; 0.39% of 330,000 active; AID 2825;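 active = inhibition of 50% or more; inactive = inhibition below 50%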;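 note: plate controls were induced DMSO wells for no effect and uninduced yeast grown without galactose for full effect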
Starred values were filed as active, the others as inactive.

`COc1ccc(Br)cc1CNC(=O)CCNC(=O)Cn1ccc2ccccc2c1=O` gave NALP1 inh -2, PolyA inh 6, T cruzi inh 3, L major viab 2, Calb FLC 14 and NALP3 yeast inh 0.
Screening N#Cc1c(NCCN)nc(-c2ccco2)c2c1CCCC2 returned NALP1 inh -4, PolyA inh -1, T cruzi inh 8, L major viab 100*, Calb FLC -12 and NALP3 yeast inh 14.
O=C(NCCN1CCOCC1)c1noc2c1CCc1ccccc1-2 was read as NALP1 inh 23*, PolyA inh 7, T cruzi inh 18, L major viab -4, Calb FLC 37 and NALP3 yeast inh -2.
`CCOC(=O)C1=C(C)Nc2nnnn2C1c1c[nH]c2ccccc12` (configuration not stated) gave NALP1 inh 46*, PolyA inh 10, T cruzi inh 9, L major viab 2, Calb FLC -2 and NALP3 yeast inh -7.
CCN(CC)CCCNc1nc2cc(OC)c(OC)cc2c2nc(-c3ccccc3)nn12 was read as NALP1 inh 5, PolyA inh -13, T cruzi inh 61*, L major viab 101*, Calb FLC inconclusive and NALP3 yeast inh 22.
O=C(NCC1CCCO1)c1nn2c(c1Cl)NC(c1ccc(F)cc1)CC2C(F)(F)F (configuration not stated) was read as NALP1 inh 10 and L major viab -2.
Screening CCN(CC)C(=O)CN(c1ccc(Cl)cc1)S(=O)(=O)c1ccccc1 returned NALP1 inh 5, PolyA inh -5, T cruzi inh -2, L major viab 90*, Calb FLC 1 and NALP3 yeast inh 2.
COc1ccc(C(CNC(=O)c2cc3ccccc3cc2O)N2CCOCC2)cc1 (configuration not stated) was read as PolyA inh -2, T cruzi inh 6, Calb FLC -5 and NALP3 yeast inh 0.
For COc1ccccc1NC(=O)CC(c1ccc(OC(C)C)cc1)c1ccccc1OC (configuration not stated) the results were NALP1 inh 20, PolyA inh 17, T cruzi inh 29, L major viab 20, Calb FLC 3 and NALP3 yeast inh -4.
Screening CCC(C)NC(=O)C1(O)c2cc(Br)ccc2NC(=O)N1c1cccc(OC)c1 (configuration not stated) returned NALP1 inh 13, PolyA inh -5, T cruzi inh -1, Calb FLC -1 and NALP3 yeast inh 16.
`COc1ccc(OC)c(NC(=O)CSc2nnc(CNC(=O)c3cccs3)o2)c1` gave NALP1 inh -72, PolyA inh 6, T cruzi inh 27, Calb FLC -4 and NALP3 yeast inh 13.
`CCN(Cc1ccncc1)Cc1ccc(Br)cc1` gave NALP1 inh 6, PolyA inh -15, T cruzi inh 22, Calb FLC -7 and NALP3 yeast inh 21.
For CCCCOP(=O)(OCCCC)C1(NS(=O)(=O)c2ccccc2)C=CC(=O)c2ccccc21 (configuration not stated) the results were NALP1 inh 5, PolyA inh -3, T cruzi inh 0, L major viab 100*, Calb FLC 30 and NALP3 yeast inh 5.
CCn1cc(C2=NOC(C(=O)Nc3ccc4c(c3)OCO4)C2)c(C)n1 (configuration not stated) was read as NALP1 inh 14, PolyA inh 9, T cruzi inh -10, L major viab 57*, Calb FLC 16 and NALP3 yeast inh 3.
Screening CCC(=O)OCCNc1cc(SCCC(=O)OC)c2nonc2c1[N+](=O)[O-] returned NALP1 inh 26, PolyA inh -7, T cruzi inh 5, L major viab 14, Calb FLC -13 and NALP3 yeast inh 19.
Screening NC(=S)N/N=C/c1ccc(-c2cc(Cl)c(Cl)cc2Cl)o1 returned NALP1 inh -12, PolyA inh -37, T cruzi inh 64*, L major viab 78*, Calb FLC -27 and NALP3 yeast inh 15.
For CN(CC(=O)NCc1ccccc1)S(=O)(=O)c1cnc[nH]1 the results were NALP1 inh 45*, PolyA inh 18, T cruzi inh -7, L major viab -3, Calb FLC -1 and NALP3 yeast inh 12.
Screening Cc1cc(C)c(S(=O)(=O)c2ccccc2C)c(SCC(C)C)n1 returned NALP1 inh 11, PolyA inh -11, T cruzi inh 10, L major viab 92*, Calb FLC -1 and NALP3 yeast inh -6.
`CC1CN(C(=O)/C=C/c2ccccc2Cl)CC(C)O1` (configuration not stated) gave NALP1 inh 3, PolyA inh -26, T cruzi inh -16, Calb FLC 5 and NALP3 yeast inh 30.
`COc1ccccc1C(=O)Nc1nnc(S(=O)(=O)N(C)Cc2ccccc2)s1` gave NALP1 inh 7, PolyA inh -5, T cruzi inh -1, Calb FLC 4 and NALP3 yeast inh 7.
CCCCN(CC)S(=O)(=O)c1ccc(C(=O)Nc2nnc(-c3ccccc3Cl)o2)cc1 was read as NALP1 inh -3, PolyA inh 3, T cruzi inh -21, L major viab 99*, Calb FLC 54 and NALP3 yeast inh -2.
`Cc1ccccc1OCCSc1nc2ncnc(N)c2[nH]1` gave NALP1 inh 8, PolyA inh -9, T cruzi inh -15, L major viab 8, Calb FLC 32 and NALP3 yeast inh -15.
Cc1cc(C)c2c(N)c(C(=O)c3ccc(Cl)cc3Cl)sc2n1 was read as NALP1 inh 16, PolyA inh 1, T cruzi inh 39, L major viab 100*, Calb FLC -5 and NALP3 yeast inh -25.
Screening COc1cc(/C=C/C(=O)OCC(=O)Nc2nnc(-c3ccccc3)o2)cc(OC)c1OC returned PolyA inh -12, T cruzi inh -11, Calb FLC -1 and NALP3 yeast inh 11.
Screening O=C(Oc1c(Cl)cc(Cl)c2cccnc12)N1CCCCC1 returned NALP1 inh 6, PolyA inh -2, T cruzi inh -12, L major viab 9, Calb FLC 20 and NALP3 yeast inh 13.
For CN(C)c1ccc(C(C(=O)NC2CCCCC2)N(Cc2ccco2)C(=O)c2snc(C(N)=O)c2N)cc1 (configuration not stated) the results were NALP1 inh 15, PolyA inh 3, T cruzi inh 22, Calb FLC -2 and NALP3 yeast inh 0.
`COc1ccc(CNCC(O)(c2ccccc2)c2ccc(Cl)cc2)cc1` (configuration not stated) gave NALP1 inh 57*, PolyA inh -1, T cruzi inh 30, L major viab 18, Calb FLC -20 and NALP3 yeast inh 35.
For CC(C)CCNC(=O)C(NS(=O)(=O)c1ccc2c(c1)c(=O)n(C)c(=O)n2C)c1ccccc1 (configuration not stated) the results were NALP1 inh 44*, PolyA inh -6, T cruzi inh -2, L major viab -4, Calb FLC -3 and NALP3 yeast inh 0.
